Results taken from the array DNA melting data of Ke et al. (doi:10.1101/2024.01.08.574731).

Legend:
[1] = folding enthalpy; higher = less favourable; fluorescence melt of hairpins on a sequencing array, two-state fit; settings: sodium 0.088 M
Outline: (§1)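 Folding enthalpy and melting temperature come from bootstrapped two-state fits to Cy3 fluorescence of library hairpins carrying annealed Cy3 and quencher oligos on a sequenced MiSeq flow cell. Imaging was done in 50 mM Na-HEPES pH 8.0, 25 mM NaCl, stepping by 2.5 °C up to 60 °C, and signals were normalised to pre-quench Cy3 and to control constructs. Results of four replicates were combined by inverse variance, and fitted temperatures were raised by 9.35 °C to match UV melts.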

[2] = melting temperature; fluorescence melt of hairpins on a sequencing array, two-state fit, raised by 9.35 °C to match UV melts; settings: sodium 0.088 M
Outline: as §1

| Sequence | folding enthalpy [1] [kcal/mol] | Tm [2] [°C] |
| --- | --- | --- |
| GTGGTTGAAAAACCAC ((((((....)))))) | -37.8 | 59.7 |
| GTGGTTGGAAACAATCAC (((.(((....))).))) | -36.6 | 47.7 |
| GTGTAACGAAAGTTCAC (((.(((....)))))) | -20 | 44.6 |
| GTGTAAGGAAACCTACAC (((((.(....).))))) | -30.6 | 38.1 |
| GTGTAAGGAAACTTATAC ((.((((....)))).)) | -19.6 | 33.8 |
| GTGTACCCGAAAGGGCAC (((..(((....)))))) | -20.6 | 48.3 |
| GTGTACGAAAGTAGGCAC ((((((....)))..))) | -16.5 | 32.8 |
| GTGTAGAAATACAC (((((....))))) | -21.8 | 41.6 |
| GTGTAGCGAAAGCTCAC (((.(((....)))))) | -23.2 | 51.8 |
| GTGTAGGAAACTACAC ((((((....)))))) | -38.1 | 53.5 |
| GTGTAGGGAAACCTATAC ((.((((....)))).)) | -24.8 | 38.2 |
| GTGTAGTCGAAAGACCAC (((..(((....)))))) | -19.5 | 42.1 |
| GTGTATCGAAAGATCAC (((.(((....)))))) | -29.4 | 46 |
| GTGTATCGAAAGATCCAC (((.(((....))).))) | -33.5 | 41.2 |
| GTGTATGCGAAAGCACAC (((..(((....)))))) | -22.1 | 45.4 |
| GTGTATTCGAAAGAACAC (((..(((....)))))) | -19.1 | 32.8 |
| GTGTCAACGAAAGTTCAC (((..(((....)))))) | -8.71 | 29.8 |
| GTGTCAGGAAACTGACAC (((((((....))))))) | -37 | 66.4 |
| GTGTCCACGAAAGTGCAC (((..(((....)))))) | -15.1 | 39.3 |
| GTGTCCCCGAAAGGGCAC (((..(((....)))))) | -21.4 | 49.6 |
| GTGTCCGAAAGGAAACAC ((((((....)))..))) | -22.4 | 46.5 |
| GTGTCCGAAAGGAACCAC ((((((....)))..))) | -12.6 | 35.3 |
| GTGTCCGAAAGGAATCAC ((((((....)))..))) | -17.3 | 34.3 |

| Sequence | folding enthalpy [1] [kcal/mol] | Tm [2] [°C] |
| --- | --- | --- |
| GTGTCCGAAAGGACTCAC ((((((....)))..))) | -10 | 39.4 |
| GTGTCCGAAAGGAGCCAC ((((((....)))..))) | -14.5 | 33.5 |
| GTGTCCGGAAACGAACAC ((((.((....)).)))) | -32.5 | 45.4 |
| GTGTCGACGAAAGTCCAC (((..(((....)))))) | -17.8 | 37.2 |
| GTGTCGGCGAAAGCCCAC (((..(((....)))))) | -13.5 | 43.8 |
| GTGTCGGGAAACCGATGC (..((((....))))..) | -23.8 | 46 |
| GTGTCTCCGAAAGGACAC (((..(((....)))))) | -25.1 | 45.7 |
| GTGTCTGCGAAAGCACAC (((..(((....)))))) | -14.6 | 43.8 |
| GTGTCTGGAAACAGATGC (..((((....))))..) | -20.7 | 40.2 |
| GTGTGAGAAATCACAC ((((((....)))))) | -30.9 | 55.8 |
| GTGTGAGGAAACCCACAC (((((.(....).))))) | -31.7 | 48.3 |
| GTGTGCGAAAGCACCAC ((((((....))).))) | -9.37 | 51 |
| GTGTGCGAAAGCACTCAC ((((((....)))..))) | -8.88 | 41.8 |
| GTGTGCGAAAGCAGCAC ((((((....))).))) | -20.1 | 52.5 |
| GTGTGCGAAAGCATGCAC ((((((....)))..))) | -16.1 | 45.1 |
| GTGTGCGGAAACGCATAC ((.((((....)))).)) | -37 | 54.6 |
| GTGTGGAAACACAC (((((....))))) | -25.8 | 60.6 |
| GTGTGGCGAAAGCCCCAC (((.(((....))).))) | -23.5 | 51.3 |
| GTGTGGGGAAACCCATAC ((.((((....)))).)) | -30.9 | 49.2 |
| GTGTGGGGAAACCTACAC ((((.((....)).)))) | -32.6 | 50.6 |
| GTGTGGGGAAACCTGCAC (((..((....))..))) | -31.9 | 44.8 |
| GTGTGTACGAAAGTACAC (((..(((....)))))) | -14.8 | 64.2 |
| GTGTGTGGAAACGCATAC ((.((.(....).)).)) | -22.9 | 36 |

| Sequence | folding enthalpy [1] [kcal/mol] | Tm [2] [°C] |
| --- | --- | --- |
| GTGTTAACGAAAGTTCAC (((..(((....)))))) | -12.5 | 34.9 |
| GTGTTACGAAAGTATCAC (((.(((....))).))) | -30.7 | 46.8 |
| GTGTTAGCGAAAGCTCAC (((..(((....)))))) | -21.9 | 44.2 |
| GTGTTCCGAAAGGATCAC (((.(((....))).))) | -34.4 | 51.5 |
| GTGTTCGAAAGAAAACAC ((((((....)))..))) | -22.6 | 38.2 |
| GTGTTCGAAAGAACAC ((((((....)))))) | -31.5 | 68.6 |
| GTGTTCGAAAGAATACAC ((((((....)))..))) | -22.9 | 42.6 |
| GTGTTCGGAAACGAACAC (((((((....))))))) | -36.3 | 67.9 |
| GTGTTCGGAAACGAATAC ((.((((....)))).)) | -31.7 | 49.2 |
| GTGTTGGGAAACCAACGC (.(((((....))))).) | -32.8 | 54.2 |
| GTGTTGGGAAACTAACGC (.(((.(....).))).) | -25.5 | 35.9 |
| GTGTTTCGAAAGAACAC (((.(((....)))))) | -32.3 | 46.9 |
| GTTAAAGCGAAAGCTAAC (((..(((....)))))) | -10.3 | 35.6 |
| GTTAACCGAAAGGTAAAC (((.(((....))).))) | -25.2 | 41.9 |
| GTTAACGAAAGTTAAAC ((((((....))).))) | -16.7 | 36 |
| GTTAACGAAAGTTCAAC ((((((....))).))) | -12.2 | 26.5 |
| GTTAACGAAAGTTGAAC ((((((....))).))) | -12.8 | 28.2 |
| GTTAACGCGAAAGCGAAC (((..(((....)))))) | -8.96 | 32.9 |
| GTTAACGGAAACGCTAAC ((((.((....)).)))) | -28.1 | 36.2 |
| GTTAACGGAAACGTTGAC ((.((((....)))).)) | -26.9 | 46.3 |
| GTTAAGGAAACTTAAC ((((((....)))))) | -29 | 43 |
| GTTAATGGAAACGTTAAC (((((.(....).))))) | -29.2 | 35.7 |
